In brackets after ≈: the same amount, converted by molar mass.
Assays:
Format in all cases: functional
Streptococcus pneumoniae [1] = experiment: Antibacterial activity against fluoroquinolone, dye-susceptible Streptococcus pneumoniae by standardized agar doubling dilution method
Outline: (§1)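 MIC by agar doubling dilution following BSAC guidelines. Strains grown in brain heart infusion broth 24 h at 37°C in 5% CO2. Where an efflux pump inhibitor applies, MIC redetermined with reserpine at 20 μg/ml or sodium orthovanadate at 50 μM. Synergy taken as a fall in MIC of ≥2 dilutions with inhibitor present. Dye resistance defined relative to R6 (both dyes ≥2 dilutions higher).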

Streptococcus pneumoniae [2] = experiment: Antibacterial activity against wild type Streptococcus pneumoniae R6 by standardized agar doubling dilution method in presence of 20 ug/ml reserpine efflux pump inhibitor; outline: as §1
Streptococcus pneumoniae [3] = experiment: Antibacterial activity against wild type Streptococcus pneumoniae M4 NCTC 7465 type 1 by standardized agar doubling dilution method in presence of 20 ug/ml reserpine efflux pump inhibitor; outline: as §1
Streptococcus pneumoniae [4] = experiment: Antibacterial activity against wild type Streptococcus pneumoniae M3 NCTC 7466 type 2 by standardized agar doubling dilution method; outline: as §1
Streptococcus pneumoniae [5] = experiment: Antibacterial activity against dye-resistant Streptococcus pneumoniae by standardized agar doubling dilution method; outline: as §1
Streptococcus pneumoniae [6] = experiment: Antibacterial activity against wild type Streptococcus pneumoniae M4 NCTC 7465 type 1 by standardized agar doubling dilution method; outline: as §1
Streptococcus pneumoniae [7] = experiment: Antibacterial activity against fluoroquinolone-resistant Streptococcus pneumoniae by standardized agar doubling dilution method in presence of 20 ug/ml reserpine efflux pump inhibitor; outline: as §1
Streptococcus pneumoniae [8] = experiment: Antibacterial activity against wild type Streptococcus pneumoniae R6 by standardized agar doubling dilution method; outline: as §1
Streptococcus pneumoniae [9] = experiment: Antibacterial activity against dye-resistant Streptococcus pneumoniae by standardized agar doubling dilution method in presence of 20 ug/ml reserpine efflux pump inhibitor; outline: as §1
Streptococcus pneumoniae [10] = experiment: Antibacterial activity against wild type Streptococcus pneumoniae M3 NCTC 7466 type 2 by standardized agar doubling dilution method in presence of 20 ug/ml reserpine efflux pump inhibitor; outline: as §1
Streptococcus pneumoniae [11] = experiment: Antibacterial activity against fluoroquinolone, dye-resistant Streptococcus pneumoniae by standardized agar doubling dilution method; outline: as §1
Streptococcus pneumoniae [12] = experiment: Antibacterial activity against fluoroquinolone, dye-resistant Streptococcus pneumoniae by standardized agar doubling dilution method in presence of 20 ug/ml reserpine efflux pump inhibitor; outline: as §1
Streptococcus pneumoniae [13] = experiment: Antibacterial activity against fluoroquinolone, dye-susceptible Streptococcus pneumoniae by standardized agar doubling dilution method in presence of 20 ug/ml reserpine efflux pump inhibitor; outline: as §1
Streptococcus pneumoniae [14] = experiment: Antibacterial activity against fluoroquinolone-resistant Streptococcus pneumoniae by standardized agar doubling dilution method; outline: as §1

SMILES: CCn1cc(C(=O)O)c(=O)c2cc(F)c(N3CCNCC3)cc21 [NORFLOXACIN]
- MIC90 (Streptococcus pneumoniae [1]): 4 µg/mL (≈ 12.5 µM)
- MIC (Streptococcus pneumoniae [2]): 2 µg/mL
- MIC (Streptococcus pneumoniae [3]): 4 µg/mL
- MIC (Streptococcus pneumoniae [4]): 4 µg/mL (≈ 12.5 µM)
- MIC (Streptococcus pneumoniae [5]): 4 µg/mL (≈ 12.5 µM)
- MIC90 (Streptococcus pneumoniae [5]): 4 µg/mL (≈ 12.5 µM)
- MIC (Streptococcus pneumoniae [6]): 8 µg/mL (≈ 25.1 µM)
- MIC90 (Streptococcus pneumoniae [7]): 8 µg/mL
- MIC (Streptococcus pneumoniae [8]): 4 µg/mL (≈ 12.5 µM)
- MIC (Streptococcus pneumoniae [9]): 1 µg/mL
- MIC90 (Streptococcus pneumoniae [9]): 1 µg/mL
- MIC (Streptococcus pneumoniae [10]): 2 µg/mL
- MIC90 (Streptococcus pneumoniae [11]): 32 µg/mL (≈ 100 µM)
- MIC90 (Streptococcus pneumoniae [12]): 8 µg/mL
- MIC (Streptococcus pneumoniae [13]): 1 µg/mL
- MIC90 (Streptococcus pneumoniae [13]): 1 µg/mL
- MIC90 (Streptococcus pneumoniae [14]): 32 µg/mL (≈ 100 µM)

Reference: ChEMBL document CHEMBL1687824, “Overexpression of patA and patB, which encode ABC transporters, is associated with fluoroquinolone resistance in clinical isolates of Streptococcus pneumoniae” (2011)
